Bioassay records: PubChem BioAssay, several laboratories
NLRP3 yeast inh: NALP3 inhibition in yeast; Yeast reconstituted NLRP3/ASC/caspase-1, beta-gal luminescence, 24 h; inhibition, % at 10 µM; hit rate 0.39% among 330,000; AID 2825;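 active = inhibition of 50% or more; inactive = inhibition below 50%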
VIM-2 inhibitor: inhibitors of Pseudomonas aeruginosa VIM-2 metallo-beta-lactamase; purified VIM-2, nitrocefin hydrolysis, epi-absorbance fluorescence; inhibition, % at 5.6 µM; hit rate 0.89% among 290,000; AID 1527;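 active = inhibition above the mean of all tested compounds plus 3 SD, cutoff set per screening run, cut at about 7.5% in these data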;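 note: red hydrolysis product quenches plate fluorescence so inhibitors raise well fluorescence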
IMP-1 inhibitor: blocks Pseudomonas aeruginosa IMP-1 metallo-beta-lactamase; purified IMP-1, nitrocefin hydrolysis, epi-absorbance fluorescence; inhibition, % at 5.6 µM; hit rate 0.45% among 290,000; AID 1556;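 active = inhibition above the mean plus 3 SD of all compounds in the same screening run, cut at about 4.5% in these data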
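System: purified IMP-1 / Input: IMP-1 dispensed at 0.2 nM / Medium: 50 mM HEPES pH 7.1, 50 µM ZnSO4, 0.05% Brij 35 / Timing: 15 min enzyme–compound preincubation, then 25 min nitrocefin reaction, 25 °C / Technique: plate fluorescence quenching by hydrolysis product, ex 480/em 530 nm / Repeats: singlicate testing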
SUMO Mot1 rescue: inhibitors of SUMOylation pathway: yeast Mot1-301 growth rescue; hit rate 1% among 320,000; S. cerevisiae Mot1-301 growth rescue, ATP luminescence, 38.5C; percent above DMSO median, 100 means doubled; AID 2716; growth rescue, % at 18.8 µM;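 active = every valid replicate shows activation above 250% relative to neutral control wells; inactive = the rest, any valid replicate at or below 250%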
PolyA inh: yeast polyadenylation inhibition; hit rate 0.02% among 300,000; S. cerevisiae SKY197-pL101 polyadenylation reporter, beta-gal luminescence; efflux-impaired pdr1/pdr3 knockout yeast; score 100 = 6 SD above DMSO; activity score, % at 12 µM; AID 1875;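 active = lowest replicate activity score at least 50, where 100 means six control SD above control mean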;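 note: yeast exposed to compound for 9 h at 30 °C; higher score means more reporter readthrough which indicates perturbed polyadenylation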
NALP1 inh: blocks the NALP1 inflammasome reconstituted in yeast; S. cerevisiae NALP1/ASC/caspase-1 growth, X-gal OD620, 72 h; inhibition, % at 10 µM; hit rate 0.61% among 280,000; AID 2071; in the data active = inhibition mostly above about 24%, no sharp cut-off; inactive = mostly below about 32%
A number is an active result; . = inactive; / = no result shown. Rows were chosen to be rich in hits. Some 2.9% of all compounds tested hit in one or more screens of this group.

SMILES | NLRP3 yeast inh | VIM-2 inhibitor | IMP-1 inhibitor | SUMO Mot1 rescue | PolyA inh | NALP1 inh
Cc1ccc(-c2cc(-c3ccc(C)cc3O)[nH]n2)cc1 | . | . | . | . | . | .
O=C(CSc1ccc2nnc(-c3cccnc3)n2n1)Nc1ccccc1 | . | . | . | . | . | .
CNC(=O)CSc1nnc(-c2cnccn2)n1C | . | . | . | . | . | 26.0
C=CCN(CC=C)S(=O)(=O)c1ccc(NC(=S)NC(=O)/C=C/c2ccccc2)cc1 | . | . | . | . | . | 27
COc1ccccc1CCN1CCCC(CN(C)C(=O)c2ccoc2)C1 (stereo not drawn) | . | . | . | . | . | .
O=C(c1ccc([N+](=O)[O-])c(CS(=O)(=O)c2ccc(Cl)cc2)c1)N1CCCC1 | . | . | . | . | . | .
Cc1ccc(NC(=S)N2CCN(c3ccccn3)CC2)c(C)c1 | . | . | . | 325.2 | . | .
Cc1cc(C)n(-c2ccc(C(=O)NCc3ccc(F)cc3)cc2)n1 | . | . | . | . | . | 29
Cc1cccc(CSc2ccc3nnc(-c4ccccn4)n3n2)c1 | . | . | . | . | . | .
Cc1ccc2nsnc2c1S(=O)(=O)N1CCOCC1 | . | . | . | . | . | 34
CC(C)CCNC(=O)CN(C(=O)CCC(=O)Nc1nccs1)c1ccc2c(c1)OCCO2 | . | . | . | . | . | .
CC1CC(C)CN(c2cc3c(cc2[N+](=O)[O-])C(=O)N(c2ccccc2)C3=O)C1 (stereo not drawn) | . | . | . | . | . | .
Cc1ccc(OCC(=O)OCC(=O)N2c3ccccc3CC2C)cc1C (stereo not drawn) | . | / | / | . | / | /
CCN(CC)C(=O)CSc1nc2ccccc2c(=O)n1CC | . | . | . | . | . | .
COc1ccc(C#Cc2c(-c3ccccc3)n(C)c3ccccc23)cc1 | . | / | / | . | / | /
COc1ccc(S(=O)(=O)N(C)c2ccc(C(=O)N3CCCCC3)cc2)cc1OC | . | . | . | . | . | /
COc1ccc(CN(C)C(C)C(=O)N(C)CC(=O)Nc2ccc(C)cc2)cc1F (stereo not drawn) | . | / | / | . | / | /
CCc1ccc([C@@H]2CC=C(C(=O)O)[C@H](c3ccc(C(C)(C)C)cc3)N2S(=O)(=O)c2ccc(C)cc2)cc1 | . | / | / | . | / | /
CCC1(C(=O)OC)NC(c2ccco2)C2C(=O)N(c3ccc(C)cc3)C(=O)C21 (stereo not drawn) | . | . | . | . | . | .
CCOC(=O)c1nc2ccccc2c(=O)[nH]1 | . | . | . | . | . | 43
CS(=O)(=O)Cc1ccc(C(=O)NC2CCCc3ccccc32)cc1 (stereo not drawn) | . | . | . | . | . | .
Fc1cccc(Cl)c1Cc1noc(/C=C/c2ccccc2)n1 | . | . | . | . | . | 27.9
CCCn1c(=O)c2ccccc2n2c(SCC(=O)c3ccc(F)cc3)nnc12 | / | / | / | / | / | 41.7
Cc1cccc(NC(=O)CSCC(=O)N2CCN(C(=O)c3ccco3)CC2)c1 | . | / | / | . | / | /
O=C(CN1C(=O)NC2(CCc3ccccc32)C1=O)c1ccc(Br)cc1 (stereo not drawn) | . | / | / | 278.1 | . | /
SMILES | NLRP3 yeast inh | VIM-2 inhibitor | IMP-1 inhibitor | SUMO Mot1 rescue | PolyA inh | NALP1 inh
O=C(O)c1ccc(N2C(=O)c3cccc(Oc4ccc(Cl)cc4)c3C2=O)cc1 | . | . | 17.4 | . | . | .
CC1CC(C)CN(S(=O)(=O)N2CCCC(C(=O)NC(C)c3ccccc3)C2)C1 (stereo not drawn) | . | . | . | . | . | .
COc1ccc(C2c3ccc4ccccc4c3Oc3ncn(CCN(C)C)c(=N)c32)cc1 (stereo not drawn) | . | . | . | . | . | .
CCOC(=O)C1CCCN(S(=O)(=O)c2ccc(-c3cc(C)no3)s2)C1 (stereo not drawn) | . | . | . | . | . | .
COc1ccccc1N1CCN(C(=O)C(C)CS(=O)(=O)c2ccc3c(c2)NC(=O)CS3)CC1 (stereo not drawn) | . | . | 11 | . | . | .
S=c1[nH]nc(-c2ccccn2)n1/N=C/c1ccc(Cl)cc1 | . | . | . | . | . | .
O=C(Nc1cccc(O)c1)c1cc(-c2cccs2)on1 | . | . | . | . | . | .
Cc1noc(C)c1C(=O)OCC(=O)Nc1c(F)cccc1F | . | . | . | / | . | .
O=S(=O)(c1cccc2nsnc12)N1CCN(C/C=C\c2ccccc2)CC1 | . | . | . | 308.6 | . | .
CCOC(=O)c1ccccc1NS(=O)(=O)c1ccc(OCC)cc1 | . | . | . | . | . | 30
O=C(Nc1ccc(N2CCOCC2)cc1)c1cc(F)c(F)cc1Cl | . | . | . | . | . | .
O=C(O)c1sccc1OCc1ccccc1 | . | . | . | . | . | .
COc1cc2c(C(=O)Nc3ccc4c(c3)OCO4)cn(CC(C)C)c(=O)c2cc1OC | . | . | . | 343.2 | . | .
COc1cccc(C(=O)NC2CC(C)(C)NC(C)(C)C2)c1OC | . | . | 16 | . | . | .
CCCC1COC(Cn2cncn2)(c2ccc(C)cc2)O1 (stereo not drawn) | . | . | . | 281 | . | .
C[n+]1ccccc1/C=C/c1cc(Br)ccc1O | . | . | 15.8 | . | . | .
O=C(NNC(=O)c1nn(-c2ccc(F)cc2)ccc1=O)c1ccccc1Cl | . | . | 8.4 | . | . | .
COc1ccc(C2CC(c3ccc(Cl)cc3)n3nc(N)nc3N2)cc1 (stereo not drawn) | . | . | 5.0 | . | . | .
COc1ccccc1N(C)S(=O)(=O)c1ccc(C(=O)Nc2cc(F)ccc2C)cc1 | . | / | / | . | / | /
Cc1cc(Oc2ccc(Cl)cc2)nc(-c2ccccc2O)n1 | . | . | . | . | . | 31.5
COc1cccc(NC(=O)c2cnc(SCC(=O)NCc3ccc4c(c3)OCO4)n(C)c2=O)c1 | . | / | / | . | . | /
Cc1ccc2nc(N3CCN(C(=O)c4ccco4)CC3)c3nncn3c2c1 | . | . | . | . | . | .
CNC(=O)c1c(C)[nH]c(=S)c(C#N)c1-c1ccco1 | . | . | 18 | . | . | .
CN(C)CCNC=C(C(=O)Nc1ccc(Cl)cc1Cl)C(=O)Nc1ccc(Cl)cc1Cl | . | . | . | . | . | 80
CCN(C(=O)COC(=O)c1ccccc1NC(=O)c1ccco1)C1CCS(=O)(=O)C1 (stereo not drawn) | . | . | . | 417.5 | . | .
SMILES | NLRP3 yeast inh | VIM-2 inhibitor | IMP-1 inhibitor | SUMO Mot1 rescue | PolyA inh | NALP1 inh
CCn1c(N2CCN(S(=O)(=O)c3ccccc3C(F)(F)F)CC2)nc2ccccc21 | . | . | 7.2 | . | . | .
COc1ccccc1OCCCCN1CCN(c2ccccc2OC)CC1 | . | . | . | . | . | .
Cc1nc(N2CCN(Cc3nc4ccccc4[nH]3)CC2)c2oc3ccccc3c2n1 | . | 11.5 | . | . | . | .
COC(=O)c1ccc(NS(=O)(=O)c2ccc(S(=O)(=O)N3CCOCC3)cc2)cc1 | . | / | / | . | / | /
COCCNC(=O)c1cc2c(-c3ccccc3F)nn(C)c2s1 | . | . | . | . | . | .
O=C(COc1ccc2c3c(c(=O)oc2c1)CCC3)N[C@@H](CSCc1ccccc1)C(=O)O | . | . | . | . | . | .
COc1ccccc1N1CCN(C(=O)c2cc3c(=O)n4cccc(C)c4nc3s2)CC1 | . | 10.3 | . | . | . | .
O=C(/C=C/c1cccc([N+](=O)[O-])c1)Nc1ccccn1 | . | . | . | / | . | 23
